Results published in ChEMBL document CHEMBL1124904, “7-Oxabicyclo[2.2.1]heptyl carboxylic acids as thromboxane A2 antagonists: aza omega-chain analogues” (J Med Chem, 1990).

Assays:
[1] = species on record: Bos taurus; assay: Evaluated for its specificity by inhibition of PGE-2 and arachidonic acid (substrate) biosynthesis, enzyme source is Bovine seminal Vesicles; type: functional
Method in brief: (§1)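 Microsomal enzyme preparations from human platelet, bovine seminal vesicles or bovine aorta, given arachidonic acid or PGH2 as substrate. Products measured: TxB2, PGE2 or 6-keto-PGF1α. IC50 reported.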

[2] = species on record: Homo sapiens; assay: Evaluated for its specificity to inhibit the aggregation of human platelets induced by U-46,619 at concentration of 10 uM; type: functional; conditions: read-out: I50
Method in brief: (§2)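 Human PRP aggregation induced by U-46,619 (11,9-epoxymethano-PGH2, stable PGH2/TxA2 mimic) at 5 or 10 μM; I50 reported. Values are single determinations unless otherwise noted.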

[3] = species on record: Homo sapiens; assay: Ability to inhibit platelet aggregation of human platelet-rich plasma (PRP) induced by 800 uM of AA-IPA (arachidonic acid); type: functional; conditions: Homo sapiens, Plasma; read-out: I50
Method in brief: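 Human platelet-rich plasma; aggregation triggered by arachidonic acid at 800 μM. Test acids were also checked against ADP (20 μM)-induced aggregation. I50 taken as the concentration inhibiting aggregation.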

[4] = species on record: Bos taurus; assay: Evaluated for its specificity by inhibition of 6-keto-PGF1-alpha and arachidonic acid (substrate) biosynthesis, enzyme source is Bovine Aorta; type: functional; method in brief: as §1
[5] = species on record: Homo sapiens; assay: Evaluated for its specificity to inhibit the aggregation of human platelets induced by Collagen at concentration of 20 ug/mL; type: functional; conditions: read-out: I50
Method in brief: (§3)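 Human platelet aggregation with agonist ADP 20 μM, collagen 10 or 20 μg/mL, or epinephrine 10 μM (primary and secondary phases scored separately); I50 reported.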

[6] = species on record: Homo sapiens; assay: Evaluated for its specificity by inhibition of PGE-2 and arachidonic acid (substrate) biosynthesis, enzyme source is human platelets.; type: functional; method in brief: as §1
[7] = test system: Cavia porcellus; assay: Evaluated for the percent inhibition of arachidonate-induced air-way resistance at 60 min after dosing (0.1 mg/kg iv) in anesthetized guinea pig.; type: functional
Method in brief: (§4)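 Anesthetized guinea pig dosed iv with antagonist at 0.1 mg/kg (some at 1.0 mg/kg). Arachidonic acid 0.5 mg/kg iv given as challenge 3 or 60 min later. Airway resistance, dynamic compliance and blood pressure recorded; percent inhibition of each response.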

[8] = test system: Cavia porcellus; assay: Evaluated for the percent inhibition of arachidonate-induced dynamic compliance at 3 min after dosing (0.1 mg/kg iv) in anesthetized guinea pig.; type: functional; method in brief: as §4
[9] = target: T1, Thromboxane A2 receptor (Homo sapiens, UniProt P21731); assay: Binding affinity was determined from the inhibition of [3H]-SQ 29,548 binding to Thromboxane A2 receptor in human platelet membranes.; type: cell membranes
T1 sequence (P21731 whole entry): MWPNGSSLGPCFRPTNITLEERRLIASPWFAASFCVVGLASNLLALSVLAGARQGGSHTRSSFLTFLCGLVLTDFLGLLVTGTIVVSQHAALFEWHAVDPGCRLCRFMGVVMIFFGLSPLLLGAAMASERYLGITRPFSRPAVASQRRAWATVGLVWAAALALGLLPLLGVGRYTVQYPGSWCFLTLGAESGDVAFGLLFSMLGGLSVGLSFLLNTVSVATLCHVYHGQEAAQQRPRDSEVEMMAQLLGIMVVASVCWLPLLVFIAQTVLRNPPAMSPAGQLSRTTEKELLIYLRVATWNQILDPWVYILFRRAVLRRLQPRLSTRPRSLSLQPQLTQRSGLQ
Method in brief: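 Radioligand binding to human platelet membranes with [5,6-3H2]-SQ 29,548 as tracer; Kd derived from inhibition of specific binding.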

[10] = species on record: Homo sapiens; assay: Evaluated for its specificity to inhibit the aggregation of human platelets induced by ADP at concentration of 20 uM; type: functional; conditions: read-out: I50; method in brief: as §3
[11] = species on record: Rattus norvegicus; assay: Evaluated for its potency Rat aorta (RA) strips in the presence of increasing concentrations; type: functional
Method in brief: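 Rat aortic strips contracted by U-46,619 in cumulative dose-response curves, repeated with increasing antagonist concentrations; Kb from analysis of the rightward shift.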

[12] = species on record: Homo sapiens; assay: Evaluated for its specificity to inhibit the aggregation of human platelets induced by Collagen at concentration of 10 ug/mL; type: functional; conditions: read-out: I50; method in brief: as §3
[13] = test system: Cavia porcellus; assay: Evaluated for the percent inhibition of arachidonate-induced dynamic compliance at 60 min after dosing (0.1 mg/kg iv) in anesthetized guinea pig.; type: functional; method in brief: as §4
[14] = species on record: Homo sapiens; assay: Evaluated for its specificity by inhibition of TXB2 and arachidonic acid (substrate) biosynthesis, enzyme source is human platelets.; type: functional; conditions: read-out: I50; method in brief: as §1
[15] = species on record: Homo sapiens; assay: Evaluated for its specificity to inhibit the aggregation of human platelets induced by U-46,619 at concentration of 5 uM; type: functional; conditions: read-out: I50; method in brief: as §2
[16] = species on record: Homo sapiens; assay: Evaluated for ability to inhibit platelet aggregation of human platelet-rich plasma (PRP) induced by 11.9-epoxymethano-PGH2.; type: functional; conditions: Homo sapiens, Plasma; read-out: I50; method in brief: as §2
[17] = test system: Cavia porcellus; assay: Evaluated for the percent inhibition of arachidonate-induced hypertension resulting in decreases in blood pressure at 3 min after dosing (0.1 mg/kg iv) in anesthetized guinea pig.; type: functional; method in brief: as §4
[18] = species on record: Homo sapiens; assay: Evaluated for its specificity to inhibit the aggregation of human platelets induced by Epinephrine(2 degree phase) at concentration of 10 uM; type: functional; conditions: read-out: I50; method in brief: as §3
[19] = species on record: Homo sapiens; assay: Evaluated for its specificity by inhibition of PGE-2 and PGH-2 (substrate) biosynthesis, enzyme source is human platelets.; type: functional; method in brief: as §1
[20] = species on record: Bos taurus; assay: Evaluated for its specificity by inhibition of 6-keto-PGF1-alpha and PGH-2 (substrate) biosynthesis, enzyme source is Bovine Aorta; type: functional; method in brief: as §1
[21] = species on record: Cavia porcellus; assay: Evaluated for its potency in Guinea pig trachea (GPT) spirals in the presence of increasing concentrations; type: functional; conditions: Cavia porcellus, Trachea
Method in brief: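 Guinea pig tracheal spirals contracted by U-46,619 in cumulative dose-response curves, repeated with increasing antagonist concentrations; Kb from analysis of the rightward shift.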

[22] = test system: Cavia porcellus; assay: Evaluated for the percent inhibition of arachidonate-induced hypertension resulting in decreases in blood pressure at 60 min after dosing (0.1 mg/kg iv) in anesthetized guinea pig.; type: functional; method in brief: as §4
[23] = test system: Cavia porcellus; assay: Evaluated for the percent inhibition of arachidonate-induced air-way resistance at 3 min after dosing (0.1 mg/kg iv) in anesthetized guinea pig.; type: functional; method in brief: as §4
[24] = species on record: Homo sapiens; assay: Evaluated for its specificity to inhibit the aggregation of human platelets induced by Epinephrine(1 degree phase) at concentration of 10 uM; type: functional; conditions: read-out: I50; method in brief: as §3
[25] = species on record: Homo sapiens; assay: Evaluated for its specificity by inhibition of TXB2 and PGH-2 (substrate) biosynthesis, enzyme source is human platelets.; type: functional; method in brief: as §1

- IC50 [1]: > 1000 µM
- IC50 [2]: 0.24 µM
- IC50 [3]: 0.18 µM
- IC50 [4]: > 1000 µM
- IC50 [5]: 0.56 µM
- IC50 [6]: > 1000 µM
- Kd [9]: 0.0496 µM
- IC50 [10]: > 1000 µM
- IC50 [12]: 0.19 µM
- IC50 [14]: > 1000 µM
- IC50 [15]: 0.22 µM
- IC50 [16]: 0.24 µM
- IC50 [18]: 0.04 µM
- IC50 [19]: > 1000 µM
- IC50 [20]: > 1000 µM
- IC50 [24]: > 1000 µM
- IC50 [25]: > 1000 µM
Compound: CCCCCCCC(=O)NCC(=O)NCC1C2CCC(O2)C1C/C=C/CCCC(=O)O (single isomer, unassigned; (-))
- Inhibition [7]: 23%
- Inhibition [8]: 86%
- Kb [11]: 0.0088 µM
- Inhibition [13]: 22%
- Inhibition [17]: 195%
- Kb [21]: 0.003 µM
- Inhibition [22]: 90%
- Inhibition [23]: 96%
